In PubChem BioAssay:
A number with no mark means an inactive call. Inconclusive results are not listed. Active and inactive are the calls of the source.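 Rule for the calls, unless noted: active = cell viability at or below a set limit in both duplicate runs, the limit being the all-compound median minus 4 SD (cut at about 23% in these data, passing the limit was not always enough); inconclusive = no clear call, values can overlap the other calls; inactive = the rest.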

Key:
[1] = S. cerevisiae growth inhibition in permissive medium (OD615), pilot counter-assay for S. cerevisiae lifespan shortening project, permissive growth control (AID 705;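 active = growth inhibition above 25% in both replicates, a cutoff set 3 SD above the mean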); conditions: OD615, 24 h, at 10 µM, active compounds read high
In short: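 assay system = Saccharomyces cerevisiae strain carrying genetically modified DeaD replicative-lifespan system | technique = absorbance (optical density) at 615 nm | buffer or medium = permissive raffinose/galactose medium | timing = cells pre-grown 4 h, then 24 h compound exposure, 30 °C humidified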

[2] = S. cerevisiae growth inhibition in restrictive medium, OD615, pilot screen, restrictive growth control, yeast lifespan reduction project (AID 706;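 active = growth inhibition above a set limit, 3 SD over mean compound inhibition, in both replicates, cut at about 43% in these data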;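 note: modified DeaD lifespan yeast strain shifted to restrictive glucose medium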); conditions: OD615, 48 h, at 10 µM, active compounds read high
In short: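 System: modified S. cerevisiae. Buffer or medium: CSMM-D glucose medium. Incubation: 4 h pre-growth plus 48 h compound exposure, 30 °C. Detection: absorbance (optical density) measured at 615 nm.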

[3] = doxorubicin toxicity protection in MRP-1 cells – H69AR cells, CellTiter-Glo, duplicate, MRP-1 activator project, pilot screen (AID 807;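 active = viability increase at or above a cutoff of the median across tested compounds plus 3 SD, cut at about 8.5% in these data, passing the limit was not always enough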;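 note: compound pretreatment 18-22 h then 72 h combined with doxorubicin; 0% = doxorubicin alone and 100% = vehicle without doxorubicin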); conditions: H69AR viability with doxorubicin, CellTiter-Glo luminescence; at 10 µM; active compounds read high
[4] = viability of HCT116 without oncogenic beta-catenin – human colon tumor cells, pilot screen (AID 823); conditions: HCT116 beta-catenin knockout viability, CellTiter-Glo, 60 h; at 10 µM; active compounds read low;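 note: 0% = wells killed by 20 µM Hyamine and 100% = untreated DMSO cell wells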
[5] = viability of PTEN-null HCT116 cells – cell-based, HCT116 clonal line, CellTiter-Glo, pilot screen (AID 824;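 active = viability at or below 27.92% in each of two runs, the all-compound median minus 4 SD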;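 note: 0% = 20 µM Hyamine control and 100% = vehicle cell control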); conditions: HCT116 PTEN-deleted viability, 60 h, at 10 µM, active compounds read low
[6] = RAM pathway blockade in budding yeast – dse1pr::URA3 reporter, 5-FOA selection, pilot screen (AID 869;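 active = inhibition over a set limit, the all-compound mean plus 3 SD, in both replicate runs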;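 note: 0% = DMSO wells with no growth and 100% = 10 µM 1-NA-PP1 with full growth; RAM network block rescues cells from 5-FOA so hits raise OD615 growth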); conditions: S. cerevisiae dse1pr::URA3 5-FOA growth, OD615, 2 d; at 10 µM; active compounds read high; strain carries analog-sensitive mutant Cbk1 kinase
[7] = RAM signaling pathway blockade in yeast – S. cerevisiae, Pdr1DBD-CYC8 efflux-inhibited sensitized strain, primary screen (AID 1298;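 active = RAM network inhibition above 8.4% in each of two replicates, 3 SD over the compound average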;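 note: 0% = DMSO untreated cells without growth and 100% = 10 µM 1-NA-PP1 full growth; higher means more yeast growth rescued from 5-FOA killing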); conditions: S. cerevisiae cbk1-as DSE1-URA3 strain, 5-FOA growth OD615, 2 d; at 50 µM; active compounds read high

CCCSc1nc2c(cnn2-c2ccc(F)cc2)c(=O)[nH]1
growth inhibition [1]: -5.3% | growth inhibition [2]: -3.29% | viability increase [3]: -2.46% | viability [4]: 95% | viability [5]: 94.7% | inhibition [6]: 0.82% | RAM network inhibition [7]: 2.71%

COc1cccc(C(=O)Nc2nnc(-c3cccs3)o2)c1
growth inhibition [1]: -16.4% | growth inhibition [2]: -17% | viability increase [3]: -4.26% | viability [4]: 44.8% | viability [5]: 56.3% | inhibition [6]: 0.07% | RAM network inhibition [7]: 0.16%

CCCc1cc(C(=O)Nc2cccnc2)no1
growth inhibition [1]: 0.43% | growth inhibition [2]: -0.16% | viability increase [3]: -1.86% | viability [4]: 100% | viability [5]: 94.9% | inhibition [6]: 0.915% | RAM network inhibition [7]: -0.87%

Cc1nc2ccc3nc(NC(=O)C4COc5ccccc5O4)sc3c2s1 (configuration not stated)
growth inhibition [1]: -10.6% | growth inhibition [2]: 0.74% | viability increase [3]: -4.93% | viability [4]: 86.8% | viability [5]: 80.6% | inhibition [6]: 1.55% | RAM network inhibition [7]: -0.06%

COc1ccc(C2CC(=O)c3cnc(NC(=O)c4ccccc4)nc3C2)cc1OC (configuration not stated)
growth inhibition [1]: -3.28% | growth inhibition [2]: -0.645% | viability increase [3]: -3.55% | viability [4]: 105% | viability [5]: 96.6% | inhibition [6]: 0.895% | RAM network inhibition [7]: 5.34%

CCOC(=O)C1CCCN(C(=O)C2CCN(c3nnc(-n4cccc4)s3)CC2)C1 (configuration not stated)
growth inhibition [1]: 5.27% | growth inhibition [2]: 2.6% | viability increase [3]: -2.17% | viability [4]: 98.5% | viability [5]: 90.8% | inhibition [6]: 1.1% | RAM network inhibition [7]: 2.55%

COc1cc(CNC(=O)OCC(C)C)cc(OC)c1OC
growth inhibition [1]: -11.4% | growth inhibition [2]: -20.8% | viability increase [3]: -0.03% | viability [4]: 99.7% | viability [5]: 99% | inhibition [6]: 0.19% | RAM network inhibition [7]: -0.93%

Cc1cc(C)n(-c2nnc(C)n2/N=C/c2cc(Br)ccc2OCc2ccccc2)n1
growth inhibition [1]: -10.3% | growth inhibition [2]: 13.9% | viability increase [3]: -7.71% | viability [4]: 12.4% (active) | viability [5]: 8.96% (active) | inhibition [6]: 0.37% | RAM network inhibition [7]: -1.07%

COCCOC(=O)C1=C(C)NC2=C(C(=O)CC(C)(C)C2)C1c1ccc(N(C)C)cc1 (configuration not stated)
growth inhibition [1]: -16.1% | growth inhibition [2]: -21.2% | viability increase [3]: -0.49% | viability [4]: 97.4% | viability [5]: 98.3% | inhibition [6]: -0.03% | RAM network inhibition [7]: 3.6%

CCOC(=O)C1=C(C)NC(=O)NC1c1ccc(OCC(=O)Nc2ccccc2)c(OC)c1 (configuration not stated)
growth inhibition [1]: -2.03% | growth inhibition [2]: -26% | viability increase [3]: -1.88% | viability [4]: 102% | viability [5]: 95% | inhibition [6]: 2.01% | RAM network inhibition [7]: 0.32%

CCN1C(=O)CSc2ccc(C(=O)OC)cc21
growth inhibition [1]: -6.5% | growth inhibition [2]: -12.7% | viability increase [3]: -1.33% | viability [4]: 95.6% | viability [5]: 90.3% | inhibition [6]: 1.39% | RAM network inhibition [7]: -0.69%

CCSc1nnc(NC(=O)CCc2ccccc2)s1
growth inhibition [1]: 0.055% | growth inhibition [2]: -7.23% | viability increase [3]: -1.7% | viability [4]: 88.7% | viability [5]: 95.1% | inhibition [6]: 3.51% | RAM network inhibition [7]: 3.66%

CC1(C)SCC2C(=O)N3C(CSC3(C)C)C(=O)N21 (configuration not stated)
growth inhibition [1]: 2.82% | growth inhibition [2]: -6.7% | viability increase [3]: 0.02% | viability [4]: 107% | viability [5]: 96.2% | inhibition [6]: 1.5% | RAM network inhibition [7]: 4.22%

Cc1nc2sc(C(c3cccs3)N3CCN(c4cccc(Cl)c4)CC3)c(O)n2n1 (configuration not stated)
growth inhibition [1]: -5.61% | growth inhibition [2]: 2.47% | viability increase [3]: 2.07% | viability [4]: 93.7% | viability [5]: 83.5% | inhibition [6]: 2.32% | RAM network inhibition [7]: 5.45%

Cc1cccc(-n2c(Cc3cc(=O)[nH]c(=O)[nH]3)nnc2SCC(=O)N2CCCCC2)c1
growth inhibition [1]: 4% | growth inhibition [2]: 16.8% | viability increase [3]: -0.52% | viability [4]: 106% | viability [5]: 87.8% | inhibition [6]: 3.3% | RAM network inhibition [7]: -0.11%

O=C1CC(c2ccccc2)CN1C(=O)c1ccccc1 (configuration not stated)
growth inhibition [1]: 2.52% | growth inhibition [2]: -1.8% | viability increase [3]: 1.53% | viability [4]: 104% | viability [5]: 98.6% | inhibition [6]: 2.67% | RAM network inhibition [7]: 6.11%

Cc1nc(N2CCN(c3ccccc3)CC2)c2c3c(sc2n1)CCC3
growth inhibition [1]: -0.345% | growth inhibition [2]: 29.8% | viability increase [3]: 3% | viability [4]: 73.8% | viability [5]: 81.5% | inhibition [6]: 1.38% | RAM network inhibition [7]: 1.62%

Cc1ccc(C(=O)NCc2ccco2)cc1S(=O)(=O)N1CCCCC1
growth inhibition [1]: -11.6% | growth inhibition [2]: -5.65% | viability increase [3]: -5.21% | viability [4]: 82.9% | viability [5]: 85.5% | inhibition [6]: 3% | RAM network inhibition [7]: 6.81%

COc1ccc(C2C(C(=O)N3CCCCC3)CCC(=O)N2c2cc(OC)c(OC)c(OC)c2)cc1 (configuration not stated)
growth inhibition [1]: -15% | growth inhibition [2]: -5.94% | viability increase [3]: -7.12% | viability [4]: 100% | viability [5]: 89% | inhibition [6]: 0.98% | RAM network inhibition [7]: 5.22%

COCCNC(=O)c1ccccc1NC(=O)C1COc2ccccc2O1 (configuration not stated)
growth inhibition [1]: -3.84% | growth inhibition [2]: -0.665% | viability increase [3]: -0.74% | viability [4]: 95.8% | viability [5]: 102% | inhibition [6]: 2.8% | RAM network inhibition [7]: 4.39%

CCCCCn1c(NC2CCCCC2)nc2c1c(=O)[nH]c(=O)n2C
growth inhibition [1]: -15.8% | growth inhibition [2]: -18.2% | viability increase [3]: -3.48% | viability [4]: 83.3% | viability [5]: 86.1% | inhibition [6]: 1.53% | RAM network inhibition [7]: -0.84%

CCn1c(CCCNC(=O)c2cccs2)nc2ccccc21
growth inhibition [1]: -6.02% | growth inhibition [2]: -11.4% | viability increase [3]: -2.77% | viability [4]: 104% | viability [5]: 96.1% | inhibition [6]: 2.48% | RAM network inhibition [7]: 1.95%

COc1ccc(NC(=O)C(c2ccccc2)N(C)C(=O)c2cnccn2)cc1 (configuration not stated)
growth inhibition [1]: -4.62% | growth inhibition [2]: -12.6% | viability increase [3]: -1.52% | viability [4]: 99.2% | viability [5]: 90.8% | inhibition [6]: 0.88% | RAM network inhibition [7]: 0.05%

COc1ccc(OC)c(NC(=O)C2CCCN(S(=O)(=O)c3cccc4cccnc34)C2)c1 (configuration not stated)
growth inhibition [1]: -12.7% | growth inhibition [2]: -10.7% | viability increase [3]: -3.24% | viability [4]: 87.3% | viability [5]: 80.1% | inhibition [6]: 1.78% | RAM network inhibition [7]: 6.71%

Cc1cc(Nc2ccc(F)cc2F)n2nc(C)nc2n1
growth inhibition [1]: -20.2% | growth inhibition [2]: -3.57% | viability increase [3]: -1.98% | viability [4]: 104% | viability [5]: 98.5% | inhibition [6]: 0.33% | RAM network inhibition [7]: 2.94%

O=C(O)CCn1c(-c2ccccc2)cc2c1CCCC2=O
growth inhibition [1]: 1.65% | growth inhibition [2]: -0.555% | viability increase [3]: -0.35% | viability [4]: 95.7% | viability [5]: 95% | inhibition [6]: 4.84% | RAM network inhibition [7]: 0.47%

CC1CCCN(C(=O)c2ccc3c(c2)C(=O)N(CCC2=CCCCC2)C3=O)C1 (configuration not stated)
growth inhibition [1]: -5.42% | growth inhibition [2]: -30.7% | viability increase [3]: -0.25% | viability [4]: 87.5% | viability [5]: 83.8% | inhibition [6]: 0.28% | RAM network inhibition [7]: 3.27%

O=C1CC(c2nc3ccccc3[nH]2)CN1c1ccccc1F (configuration not stated)
growth inhibition [1]: 3.64% | growth inhibition [2]: -1.12% | viability increase [3]: -0.52% | viability [4]: 98.3% | viability [5]: 92.5% | inhibition [6]: 0.355% | RAM network inhibition [7]: 1.89%

COc1cccc(C(c2sc3ncnn3c2O)N2CC(C)OC(C)C2)c1 (configuration not stated)
growth inhibition [1]: 4.48% | growth inhibition [2]: -2.31% | viability increase [3]: 2.62% | viability [4]: 99.1% | viability [5]: 95.7% | inhibition [6]: 1.34% | RAM network inhibition [7]: 2.05%

Cc1cc(N)n2ncc(-c3cccc(Br)c3)c2n1
growth inhibition [1]: 2.1% | growth inhibition [2]: -6.45% | viability increase [3]: -6.91% | viability [4]: 75.4% | viability [5]: 71.8% | inhibition [6]: 0.315% | RAM network inhibition [7]: 1.65%

Cc1csc(NC(=O)C2CCCN(S(=O)(=O)c3cccnc3)C2)n1 (configuration not stated)
growth inhibition [1]: -7.25% | growth inhibition [2]: 1.94% | viability increase [3]: -0.73% | viability [4]: 104% | viability [5]: 101% | inhibition [6]: 1.59% | RAM network inhibition [7]: 4.94%

Cc1ccc(S(=O)(=O)/N=C(/Nc2nc(C)cc(C)n2)N2CCOCC2)cc1
growth inhibition [1]: -0.825% | growth inhibition [2]: -15.5% | viability increase [3]: -3.21% | viability [4]: 98.7% | viability [5]: 97.4% | inhibition [6]: 1.6% | RAM network inhibition [7]: 4.96%

CC(=O)NCCc1nc2ccccc2n1Cc1ccccc1
growth inhibition [1]: 1.21% | growth inhibition [2]: -2.44% | viability increase [3]: -2% | viability [4]: 106% | viability [5]: 98.8% | inhibition [6]: 1.33% | RAM network inhibition [7]: 3.58%

CCOC(=O)Cc1nnc(NC(=O)CSc2nncn2C)s1
growth inhibition [1]: -1.1% | growth inhibition [2]: 7.44% | viability increase [3]: -0.06% | viability [4]: 98.5% | viability [5]: 94.5% | inhibition [6]: 1.5% | RAM network inhibition [7]: 2.87%

CCC(CC)C(=O)Nc1cc(C)c2c(=O)oc3ccccc3c2n1
growth inhibition [1]: -17.2% | growth inhibition [2]: -12.2% | viability increase [3]: -5.01% | viability [4]: 62.5% | viability [5]: 64.2% | inhibition [6]: 2.33% | RAM network inhibition [7]: 9.87%

COc1cc(C(=O)NCC(c2ccco2)N2CCCC2)ccc1OCc1c(C)noc1C (configuration not stated)
growth inhibition [1]: 0.045% | growth inhibition [2]: -23.7% | viability increase [3]: -4.73% | viability [4]: 82.7% | viability [5]: 83.8% | inhibition [6]: 1.03% | RAM network inhibition [7]: 3.83%
